Data from ChEMBL document CHEMBL4385657, “A fragment-like approach to PYCR1 inhibition” (Bioorg Med Chem Lett, 2019).
Active and inactive are the calls of the source. The calls are words filed in the database; no cut-off is given here.

Columns and labels:
[1] = biological target: T1, Pyrroline-5-carboxylate reductase 1, mitochondrial (Homo sapiens, UniProt P32322); assay: Inhibition of 6x-His-tagged and SUMO tagged human PYCR1 expressed in Escherichia coli BL21 (DE3) cells assessed as reduction in NADH oxidation incubated for 1 hr
T1 sequence (P32322 whole entry): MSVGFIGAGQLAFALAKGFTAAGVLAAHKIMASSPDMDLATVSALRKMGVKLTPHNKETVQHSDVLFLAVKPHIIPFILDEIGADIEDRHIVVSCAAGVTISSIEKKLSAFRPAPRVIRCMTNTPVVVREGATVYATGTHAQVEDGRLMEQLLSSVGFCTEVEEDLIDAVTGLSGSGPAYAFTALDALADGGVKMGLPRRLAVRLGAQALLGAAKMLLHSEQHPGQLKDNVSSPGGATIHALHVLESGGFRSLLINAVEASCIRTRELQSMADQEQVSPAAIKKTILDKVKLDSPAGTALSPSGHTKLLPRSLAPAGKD

SUM-159-PT [2] = assay: Effect on phenylalanine content in human SUM159PT cells at 100 uM by LC-MS analysis relative to control; format: functional, cell-based
Procedure, shortened: (§1)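 Human breast cancer SUM-159-PT cells were incubated with test agent at 1, 5, 20 and 100 µM (or at 100 µM alone). The cells were then lysed, and proline and the essential amino acids were quantified by LC-MS. Each amino acid level was compared against an untreated control culture.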

SUM-159-PT [3] = assay: Effect on leucine content in human SUM159PT cells at 100 uM by LC-MS analysis relative to control; format: functional, cell-based; procedure, shortened: as §1
SUM-159-PT [4] = assay: Effect on methionine content in human SUM159PT cells at 100 uM by LC-MS analysis relative to control; format: functional, cell-based; procedure, shortened: as §1
SUM-159-PT [5] = assay: Effect on tryptophan content in human SUM159PT cells at 100 uM by LC-MS analysis relative to control; format: functional, cell-based; procedure, shortened: as §1
SUM-159-PT [6] = assay: Effect on valine content in human SUM159PT cells at 100 uM by LC-MS analysis relative to control; format: functional, cell-based; procedure, shortened: as §1
SUM-159-PT [7] = assay: Effect on isoleucine content in human SUM159PT cells at 100 uM by LC-MS analysis relative to control; format: functional, cell-based; procedure, shortened: as §1
SUM-159-PT [8] = assay: Effect on methionine content in human SUM159PT cells at 1 to 100 uM by LC-MS analysis relative to control; format: ADME, cell-based; procedure, shortened: as §1
SUM-159-PT [9] = assay: Effect on phenylalanine content in human SUM159PT cells at 1 to 100 uM by LC-MS analysis relative to control; format: ADME, cell-based; procedure, shortened: as §1
SUM-159-PT [10] = assay: Effect on isoleucine content in human SUM159PT cells at 1 to 100 uM by LC-MS analysis relative to control; format: ADME, cell-based; procedure, shortened: as §1
SUM-159-PT [11] = assay: Effect on leucine content in human SUM159PT cells at 1 to 100 uM by LC-MS analysis relative to control; format: ADME, cell-based; procedure, shortened: as §1
SUM-159-PT [12] = assay: Effect on tryptophan content in human SUM159PT cells at 1 to 100 uM by LC-MS analysis relative to control; format: ADME, cell-based; procedure, shortened: as §1
SUM-159-PT [13] = assay: Effect on valine content in human SUM159PT cells at 1 to 100 uM by LC-MS analysis relative to control; format: ADME, cell-based; procedure, shortened: as §1
SUM-159-PT [14] = assay: Toxicity in human SUM159PT cells assessed as reduction in cell viability at 100 uM; format: cell-based
[15] = biological target: T2, Amine oxidase [flavin-containing] B (Homo sapiens, UniProt P27338); assay: Inhibition of MAOB (unknown origin)
T2 sequence (P27338 whole entry): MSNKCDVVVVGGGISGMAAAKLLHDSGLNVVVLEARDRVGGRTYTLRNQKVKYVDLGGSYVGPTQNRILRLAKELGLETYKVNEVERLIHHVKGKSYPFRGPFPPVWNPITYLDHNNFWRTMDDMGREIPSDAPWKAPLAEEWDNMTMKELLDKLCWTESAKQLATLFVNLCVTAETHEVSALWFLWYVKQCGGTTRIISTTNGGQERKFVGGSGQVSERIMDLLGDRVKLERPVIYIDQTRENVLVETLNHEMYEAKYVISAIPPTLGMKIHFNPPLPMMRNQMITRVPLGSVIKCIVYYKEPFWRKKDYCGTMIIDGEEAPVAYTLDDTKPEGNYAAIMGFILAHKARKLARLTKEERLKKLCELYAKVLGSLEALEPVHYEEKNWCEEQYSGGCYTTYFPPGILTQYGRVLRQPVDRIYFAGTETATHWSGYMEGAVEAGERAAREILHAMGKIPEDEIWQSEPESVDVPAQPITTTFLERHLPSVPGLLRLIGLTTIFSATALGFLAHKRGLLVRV

Row | SMILES | IC50 [1] [µM] | further results
1 | C#CCN1CCc2cc(Br)ccc2C1 | > 500 | 
2 | C#CCN(Cc1ccc(Br)cc1)C(C)C | > 500 | 
3 | C#CCNCc1ccc(Br)cc1 | 99 | 
4 | C#CCN(C)Cc1c(Cl)cccc1Cl | > 500 | 
5 | C#CCN(C)Cc1ccc(C)cc1C | 55 | 
6 | C#CCN(C)Cc1cc(C)no1 | > 500 | 
7 | C#CCN(Cc1ccc(Br)cc1)CC1CC1 | > 500 | 
8 | C#CC(C)N(C)Cc1ccc(Br)cc1 (centres undefined) | 394 | 
9 | C#CCN1Cc2ccc(Br)cc2C1 | > 500 | 
10 | C#CCN(C)Cc1ccc(-c2ccccc2)cc1 | 315 | 
11 | C#CCN(CC(=O)OC(C)(C)C)Cc1ccc(Br)cc1 | > 500 | 
12 | C#CCN(C)Cc1ccc(C(F)(F)F)cc1 | 65 | 
13 | C#CCN(C)Cc1ccc(C)cc1 | 40 | 
14 | C#CCN(C)Cc1ccccc1Cl | 139 | 
15 | C#CCN(C)Cc1cc(Br)cs1 | > 500 | 
16 | C#CCN(Cc1ccc(Br)cc1)S(C)(=O)=O | > 500 | 
17 | C#CCN(C)Cc1ccc(C#N)cc1 | > 500 | 
18 | C#CCN(C)Cc1cc(Cl)cc(Cl)c1 | > 500 | 
19 | C#CCN(C)Cc1ccc(Cl)cc1 | 13 | 
20 | C#CCN(C)Cc1ccccc1Br | 200 | 
21 | C#CCN(C)Cc1ccc(OC)cc1 | 38 | 

Row | SMILES | IC50 [1] [µM] | further results
22 | C#CCN(C)C(C)c1ccc(Br)cc1 (centres undefined) | 316 | 
23 | C#CCN(C)Cc1ccc(Br)cc1Br | 228 | 
24 | C#CCN(CCC)Cc1ccc(Br)cc1 | > 500 | 
25 | C#CCN(C)Cc1ccc(Cl)c(Cl)c1 | 13.6 | 
26 | CNCc1ccc(Br)cc1 | 161 | 
27 | C#CCN(C)Cc1ccccc1 [PARGYLINE] | 198 | Activity (SUM-159-PT [2]): inactive; Activity (SUM-159-PT [3]): inactive; Activity (SUM-159-PT [4]): inactive; Activity (SUM-159-PT [5]): inactive; Activity (SUM-159-PT [6]): inactive; Activity (SUM-159-PT [7]): inactive
28 | CN(Cc1ccc(Br)cc1)CC1CC1 | > 500 | 
29 | C#CCN(Cc1ccc(Br)cc1)Cc1ccc(Br)cc1 | 92 | 
30 | C#CCN(CC)Cc1ccc(Br)cc1 | 58 | 
31 | C#CCN(C)Cc1ccc(Br)cc1 |  | Activity (SUM-159-PT [8]): Non-Toxic; Activity (SUM-159-PT [9]): Non-Toxic; Activity (SUM-159-PT [10]): Non-Toxic; Activity (SUM-159-PT [11]): Non-Toxic; Activity (SUM-159-PT [12]): Non-Toxic; Activity (SUM-159-PT [13]): Non-Toxic; Activity (SUM-159-PT [14]): Non-Toxic; IC50 [15]: 300 nM
32 | C#CCN(C)Cc1ccc(Cl)cc1Br | 66 | 
33 | C#CCN(C)Cc1ccc(Br)cc1Cl | 34 | 
34 | C#CCN(C)Cc1ccc(C(C)C)cc1 | 142 | 
35 | C#CCN(C)Cc1ccc(OC)cc1OC | > 500 | 
36 | C#CCN(C)Cc1ccc(Br)cc1OC | 21 | 
37 | C#CCN(C)Cc1ccc(Cl)cc1Cl | 9.2 | 
38 | C#CCN(C)Cc1ccc(Br)cc1F | 42 | 
39 | C#CCN(C)Cc1cccc(Cl)c1 | 52 | 
40 | C#CCCN(C)Cc1ccc(Br)cc1 | > 500 | 
41 | C#CCN(C)Cc1ccc(Br)cc1C | 38 | 
42 | CN(CC#Cc1ccccc1)Cc1ccc(Br)cc1 | 71 | 

Row | SMILES | IC50 [1] [µM] | further results
43 | C#CCN(C)Cc1cccc(Br)c1 | 276 | 
44 | C#CCN(C)Cc1ccc2ccccc2c1 | 21 | 
45 | C#CCN(C)Cc1ccc(F)cc1Br | > 500 | 
46 | C#CCN(C)Cc1ccc([N+](=O)[O-])cc1 | 43 | 
47 | C#CCN(C)CCc1ccc(Br)cc1 | > 500 | 
48 | C#CCN(C)Cc1ccc(I)cc1 | 9.7 | 
49 | C#CCN(Cc1ccc(Br)cc1)Cc1cc(C)no1 | 100 | 
50 | CC#CCN(C)Cc1ccc(Br)cc1 | 16 | 
51 | C#CCN(C)Cc1ccccc1[N+](=O)[O-] | > 500 | 
52 | C=CCN(C)Cc1ccc(Br)cc1 | > 500 | 
53 | C#CCN(C)Cc1cccc([N+](=O)[O-])c1 | 394 | 
54 | C#CCN(C)Cc1ccc(-c2ccc(F)cc2)cc1 | 211 | 
55 | CN(Cc1ccccc1)Cc1ccc(Br)cc1 | > 500 | 
56 | CCCN(C)Cc1ccc(Br)cc1 | 337 | 
57 | C#CCN(C)Cc1ccc(Cl)c(C(F)(F)F)c1 | 43 | 
58 | C#CCN(Cc1ccc(Br)cc1)C(C)=O | > 500 | 
59 | C#CCN(C)Cc1ccc(C(C)=O)cc1 | 184 | 
60 | C#CCN(CCC=C)Cc1ccc(Br)cc1 | > 500 | 
61 | C#CCN(C)Cc1ccc(F)cc1 | 311 | 
